# Key:
# [1] = tested on: A-427; experiment: Growth inhibition of human A427 cells assessed as ATP level after 96 hrs by CellTiter-Glo assay; type: functional; conditions: A-427, 96 h
# How it was run: (§1)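 NSCLC lines maintained as in earlier work and authenticated by mutational analysis and SNP arrays. Cells were plated in 384-well format and allowed 24 h before compound addition as 10 threefold serial dilutions (DMSO stocks). After 96 h, viability was read as cellular ATP by CellTiter-Glo. GI50 was fitted with an R package.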
# [2] = Growth inhibition of human HCC95 cells assessed as ATP level after 96 hrs by CellTiter-Glo assay; type: functional; conditions: HCC95, 96 h; how it was run: as §1
# [3] = biological target: Calcium/calmodulin-dependent protein kinase type 1 (Homo sapiens) (UniProt Q14012); experiment: Inhibition of CAMK1 assessed as residual activity at 10 uM
# How it was run: (§2)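 Kinase panel screen run as a radioactive activity assay at single compound concentration. Score reported as percent activity remaining relative to DMSO controls (100%).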
# [4] = Growth inhibition of human NCI-H1944 cells assessed as ATP level after 96 hrs by CellTiter-Glo assay; type: functional; conditions: NCI-H1944, 96 h
# How it was run: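 Human NSCLC cells, maintained as described previously and authenticated by mutational analysis and SNP arrays, were plated and incubated 24 h. Compounds were dissolved in DMSO and added as 10 threefold serial dilutions. Viability was read after 96 h as cellular ATP content by luminescence, and half-maximal inhibitory concentrations were fitted to give GI50.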
# [5] = Growth inhibition of human HCC364 cells assessed as ATP level after 96 hrs by CellTiter-Glo assay; type: functional; conditions: HCC364, 96 h; how it was run: as §1
# [6] = tested on: NCI-H2228; experiment: Growth inhibition of human NCI-H2228 cells assessed as ATP level after 96 hrs by CellTiter-Glo assay; type: functional; conditions: NCI-H2228, 96 h
# [7] = biological target: T1, Serine/threonine-protein kinase Chk1 (Homo sapiens) (UniProt O14757); experiment: Inhibition of CHK1 assessed as residual activity at 10 uM; how it was run: as §2
# T1 sequence (whole entry): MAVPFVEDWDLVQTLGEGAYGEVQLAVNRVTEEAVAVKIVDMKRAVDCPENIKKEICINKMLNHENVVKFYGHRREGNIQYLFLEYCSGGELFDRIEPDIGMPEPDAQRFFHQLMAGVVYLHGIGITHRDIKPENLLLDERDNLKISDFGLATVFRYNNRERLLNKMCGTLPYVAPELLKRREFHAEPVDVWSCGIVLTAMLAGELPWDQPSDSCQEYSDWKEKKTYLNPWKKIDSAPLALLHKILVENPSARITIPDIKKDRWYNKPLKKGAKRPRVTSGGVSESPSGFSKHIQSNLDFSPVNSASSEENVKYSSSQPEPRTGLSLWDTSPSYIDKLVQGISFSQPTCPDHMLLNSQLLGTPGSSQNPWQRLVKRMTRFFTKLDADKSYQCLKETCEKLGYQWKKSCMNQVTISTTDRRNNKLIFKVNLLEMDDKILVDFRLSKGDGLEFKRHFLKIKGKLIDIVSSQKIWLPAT
# [8] = biological target: T2, Dual specificity protein kinase TTK (Homo sapiens) (UniProt P33981); experiment: Inhibition of TTK assessed as residual activity at 10 uM
# T2 sequence (whole entry): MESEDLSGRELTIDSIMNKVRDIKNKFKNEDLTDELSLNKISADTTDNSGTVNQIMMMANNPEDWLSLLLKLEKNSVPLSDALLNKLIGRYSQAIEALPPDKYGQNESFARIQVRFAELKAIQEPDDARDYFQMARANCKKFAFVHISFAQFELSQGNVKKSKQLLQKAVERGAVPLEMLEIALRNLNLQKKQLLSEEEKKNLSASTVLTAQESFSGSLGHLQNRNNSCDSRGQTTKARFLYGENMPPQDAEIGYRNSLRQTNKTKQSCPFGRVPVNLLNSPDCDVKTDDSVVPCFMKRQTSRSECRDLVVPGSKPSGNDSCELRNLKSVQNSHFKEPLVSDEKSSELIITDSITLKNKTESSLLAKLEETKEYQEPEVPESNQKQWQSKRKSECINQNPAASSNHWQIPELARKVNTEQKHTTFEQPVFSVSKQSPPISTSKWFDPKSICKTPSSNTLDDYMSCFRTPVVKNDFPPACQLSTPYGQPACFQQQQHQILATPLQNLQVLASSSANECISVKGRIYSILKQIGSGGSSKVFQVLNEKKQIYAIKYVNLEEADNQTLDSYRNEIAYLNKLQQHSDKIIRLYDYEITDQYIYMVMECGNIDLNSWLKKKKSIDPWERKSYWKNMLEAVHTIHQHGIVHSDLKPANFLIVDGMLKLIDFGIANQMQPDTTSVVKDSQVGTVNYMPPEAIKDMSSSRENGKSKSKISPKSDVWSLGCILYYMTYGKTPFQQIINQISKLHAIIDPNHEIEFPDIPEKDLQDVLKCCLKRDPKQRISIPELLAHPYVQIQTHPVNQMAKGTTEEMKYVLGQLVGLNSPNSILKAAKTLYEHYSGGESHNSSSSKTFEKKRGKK
# How it was run: (§3)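 Panel screen by radioactive kinase assay at a single inhibitor concentration. Score is the percent activity remaining relative to DMSO controls (100%).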
# [9] = Growth inhibition of human H23 cells assessed as ATP level after 96 hrs by CellTiter-Glo assay; type: functional; conditions: NCI-H23, 96 h; how it was run: as §1
# [10] = biological target: Epidermal growth factor receptor (Homo sapiens, UniProt P00533); experiment: Inhibition of EGFR by HTRF assay
# [11] = biological target: T3, Serine/threonine-protein kinase TBK1 (Homo sapiens) (UniProt Q9UHD2); experiment: Inhibition of TBK1 assessed as residual activity at 10 uM; how it was run: as §3
# T3 sequence (whole entry): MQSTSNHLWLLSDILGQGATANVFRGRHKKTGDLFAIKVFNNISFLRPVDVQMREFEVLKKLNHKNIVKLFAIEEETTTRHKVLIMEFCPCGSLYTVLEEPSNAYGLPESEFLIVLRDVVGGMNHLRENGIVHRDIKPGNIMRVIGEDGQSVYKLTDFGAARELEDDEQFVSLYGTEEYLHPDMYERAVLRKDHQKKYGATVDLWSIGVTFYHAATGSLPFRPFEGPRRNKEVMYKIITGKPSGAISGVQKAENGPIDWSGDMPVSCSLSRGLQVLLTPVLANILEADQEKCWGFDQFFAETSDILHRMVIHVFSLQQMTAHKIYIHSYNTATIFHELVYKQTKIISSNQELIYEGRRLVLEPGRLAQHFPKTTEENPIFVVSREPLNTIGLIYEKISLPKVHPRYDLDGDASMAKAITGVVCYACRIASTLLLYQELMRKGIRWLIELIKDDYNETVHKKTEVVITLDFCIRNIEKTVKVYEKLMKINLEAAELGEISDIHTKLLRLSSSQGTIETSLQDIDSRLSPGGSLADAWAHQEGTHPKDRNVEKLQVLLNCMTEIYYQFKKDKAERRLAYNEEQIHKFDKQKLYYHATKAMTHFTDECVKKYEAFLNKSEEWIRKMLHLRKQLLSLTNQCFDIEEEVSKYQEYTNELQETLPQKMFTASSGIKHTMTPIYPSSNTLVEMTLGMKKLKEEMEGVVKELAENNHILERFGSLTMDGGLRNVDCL
# Calcium/calmodulin-dependent protein kinase type 1 (Homo sapiens), sequence (Q14012 whole entry, looked up): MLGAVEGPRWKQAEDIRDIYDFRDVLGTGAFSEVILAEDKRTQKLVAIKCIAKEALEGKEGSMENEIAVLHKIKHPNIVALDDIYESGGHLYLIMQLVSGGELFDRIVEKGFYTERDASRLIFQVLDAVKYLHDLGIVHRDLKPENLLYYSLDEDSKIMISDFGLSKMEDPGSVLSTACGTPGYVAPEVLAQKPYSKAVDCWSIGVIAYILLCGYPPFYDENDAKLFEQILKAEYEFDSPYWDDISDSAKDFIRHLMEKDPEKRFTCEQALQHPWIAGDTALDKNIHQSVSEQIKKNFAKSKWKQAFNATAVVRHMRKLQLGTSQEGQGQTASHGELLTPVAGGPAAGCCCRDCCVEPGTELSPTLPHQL
# Epidermal growth factor receptor, sequence (P00533 whole entry): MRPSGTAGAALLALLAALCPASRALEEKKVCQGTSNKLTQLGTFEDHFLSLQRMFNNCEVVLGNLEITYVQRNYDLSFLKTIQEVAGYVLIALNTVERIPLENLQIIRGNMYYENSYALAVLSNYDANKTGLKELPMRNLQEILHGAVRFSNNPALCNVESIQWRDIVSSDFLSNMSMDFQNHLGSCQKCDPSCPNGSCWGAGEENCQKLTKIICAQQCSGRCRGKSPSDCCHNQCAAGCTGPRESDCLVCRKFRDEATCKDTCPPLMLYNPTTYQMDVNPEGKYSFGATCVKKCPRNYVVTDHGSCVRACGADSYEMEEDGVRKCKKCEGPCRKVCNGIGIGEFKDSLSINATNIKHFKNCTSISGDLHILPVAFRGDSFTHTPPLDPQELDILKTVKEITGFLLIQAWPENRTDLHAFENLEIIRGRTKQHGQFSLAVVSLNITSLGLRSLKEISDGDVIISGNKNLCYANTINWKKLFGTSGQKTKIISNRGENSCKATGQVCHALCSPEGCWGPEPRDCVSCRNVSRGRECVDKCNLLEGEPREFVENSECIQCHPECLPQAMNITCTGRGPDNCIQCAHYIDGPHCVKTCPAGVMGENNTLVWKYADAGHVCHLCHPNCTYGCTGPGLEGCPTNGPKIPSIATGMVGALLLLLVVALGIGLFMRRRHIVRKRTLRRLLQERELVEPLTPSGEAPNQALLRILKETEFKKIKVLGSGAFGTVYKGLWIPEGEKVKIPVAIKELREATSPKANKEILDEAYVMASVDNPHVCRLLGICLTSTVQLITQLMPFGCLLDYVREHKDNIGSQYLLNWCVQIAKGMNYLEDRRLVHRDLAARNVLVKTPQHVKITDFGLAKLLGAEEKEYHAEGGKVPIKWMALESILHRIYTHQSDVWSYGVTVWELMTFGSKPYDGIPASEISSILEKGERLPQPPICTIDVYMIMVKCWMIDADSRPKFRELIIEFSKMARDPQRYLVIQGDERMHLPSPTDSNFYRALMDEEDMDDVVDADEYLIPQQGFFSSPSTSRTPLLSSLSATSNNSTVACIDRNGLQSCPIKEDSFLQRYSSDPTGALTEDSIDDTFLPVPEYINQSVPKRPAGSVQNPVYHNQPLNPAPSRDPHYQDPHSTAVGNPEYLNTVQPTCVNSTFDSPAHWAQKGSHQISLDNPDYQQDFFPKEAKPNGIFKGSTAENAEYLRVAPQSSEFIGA
SMILES,GI50 [1],GI50 [2],Activity [3],GI50 [4],GI50 [5],GI50 [6],Activity [7],Activity [8],GI50 [9],IC50 [10],Activity [11]
CN(C)C/C=C/C(=O)Nc1ccc2c(C#N)cnc(Nc3cccc(Br)c3)c2c1,15.8 µM,13.3 µM,25%,33.9 µM,21.9 µM,21.9 µM,75%,74%,29.9 µM,0.15 µM,82%
CN1CCN(CCC(=O)Nc2ccc3c(C#N)cnc(Nc4cccc(Br)c4)c3c2)CC1,–,–,14%,–,–,–,68%,81%,–,1.3 µM,87%
CN(C)CCCC(=O)Nc1ccc2c(C#N)cnc(Nc3cccc(Br)c3)c2c1,–,–,15%,–,–,–,84%,96%,–,–,99%

# Reference: ChEMBL document CHEMBL1641579, “Synthesis and biological evaluation of 7-substituted-1-(3-bromophenylamino)isoquinoline-4-carbonitriles as inhibitors of myosin light chain kinase and epidermal growth factor receptor” (Bioorg Med Chem, 2011)
